# RGS4 pot – RGS4 potentiation or activation; HEK293 M3R/inducible RGS4, carbachol calcium flux Fluo4; hits give low values; AID 463111; actives 0.92% (n = 310,000); B-score at 10 µM;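 active means B-score of the integrated calcium signal more than 4 SD below the library mean, with starting fluorescence not abnormally high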;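 further: negative B-score means reduced calcium response which marks RGS4 activation or potentiation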
#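 Test system: HEK293 cells with stable M3R and inducible RGS4; also added: carbachol at ECmax as muscarinic agonist stimulus; schedule: dye loading 30 min 37 °C, buffer rest 30 min RT; technique: kinetic calcium fluorescence imaging with Fluo4-AM dye, 2 µM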
# MrgX1 allo act – allosterically activates human MrgX1 receptor signaling; Q96LB2; MrgX1-HEK293, Fluo-4 calcium flux, FDSS; hits give high values; B-score at 10 µM; actives 0.63% (n = 310,000);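 active means plate-corrected calcium response at least 3 library SD above typical, normal starting fluorescence, not activating the receptor alone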;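 further: compound read alongside a low EC10 to EC30 dose of BAM8-22 agonist; peak minus trough fluorescence over baseline measured at the second addition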
# RGS4 block – human RGS4 inhibition; HEK293 M3R/RGS4 inducible, Fluo-4 calcium flux; hits give high values; triggered by carbachol at its EC20; B-score at 10 µM; actives 0.45% (n = 310,000);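 active means B-score, a plate-corrected calcium signal, over three deviations above library mean, with baseline fluorescence within five deviations of library mean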;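 further: RGS4 expression induced by doxycycline in cells with stable M3 receptor; B-score is computed from the integrated fluorescence ratio over baseline after carbachol; higher B-score means a larger calcium signal and so more RGS4 inhibition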
# Target sequence (P49798 whole entry, looked up): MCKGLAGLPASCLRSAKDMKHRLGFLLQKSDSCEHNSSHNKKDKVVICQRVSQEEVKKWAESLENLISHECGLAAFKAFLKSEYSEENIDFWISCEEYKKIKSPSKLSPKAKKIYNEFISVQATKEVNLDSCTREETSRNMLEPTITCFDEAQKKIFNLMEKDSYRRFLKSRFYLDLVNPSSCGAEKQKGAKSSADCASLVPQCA
# MrgX1 antag – antagonists of human MrgX1 receptor; actives 1.3% (n = 310,000); Q96LB2; MRGX1-HEK293 calcium flux, Fluo-4, BAM8-22 antagonism; hits give low values; B-score at 10 µM; AID 588676;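 active means calcium-response B-score plate-corrected more than 3 library SD below zero, starting fluorescence within 5 deviations, no agonist response on first addition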;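 further: peak minus trough fluorescence over baseline after final BAM8-22 challenge near maximal dose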
# MrgX1 agonist – human MrgX1 receptor agonism, primary screen. B-score at 10 µM. MrgX1-HEK293 cells, Fluo-4 calcium fluorescence, agonist mode; hits give high values. Q96LB2. AID 588627. actives 0.44% (n = 310,000);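 active means calcium response B-score plate-corrected fluorescence ratio at least 3 library SD, with starting fluorescence B-score inside 5 SD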
#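 Test system: HEK293 cells stably expressing human MrgX1 receptor; Input: fifteen thousand cells per well; Dosing: compound delivered in addition one of three; Schedule: overnight seeding, then 1 h dark dye loading; Technique: Fluo-4 NW calcium fluorescence; Measure: B-scored fluorescence response ratio; Controls: positive and negative controls per plate.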
# MrgX1 ag confirm – human MrgX1 agonism, re-confirmation screen; activation, % at 10 µM; shares compounds with MrgX1 agonist; MrgX1-HEK293, Fluo-4 calcium fluorescence, FDSS; actives 78% (n = 600);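 active means calcium signal rise, corrected for plate position, at least 3 library SD high, with starting brightness within 5 such deviations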
# HEK293 Ca flux – counter-screen for MrgX1 antagonists: effect in parental HEK293 cells. shares compounds with MrgX1 antag. actives 2% (n = 4,000). Fluo-4 calcium fluorescence, FDSS. fluorescence ratio F(max-min)/F0 at 10 µM. AID 624111;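 active means duplicate-averaged calcium fluorescence ratio at least three times the standard deviation of buffer wells, a nonspecific response in parental cells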
# HEK293 Ca counter – activity in parental HEK293 cells without MrgX1; actives 0.4% (n = 4,000); parental HEK293 calcium flux, Fluo-4 fluorescence ratio; hits give high values; shares compounds with MrgX1 antag; AID 624114; fluorescence ratio F(max-min)/F0 at 10 µM;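 active means calcium fluorescence ratio, averaged over duplicates, at least 3 SD of the buffer-well ratio, meaning a nonspecific response in receptor-free cells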;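 further: untransfected parental HEK293 lacking MrgX1 used as counterscreen for MrgX1 allosteric activators; fluorescence change taken during the second addition on a kinetic imager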
# HEK293 Ca cntr2 – counter-screen for MrgX1 activators: effect in parental HEK293 cells; fluorescence ratio F(max-min)/F0 at 10 µM; Fluo-4 calcium fluorescence (FDSS); hits give high values; actives 8.7% (n = 4,000); shares compounds with MrgX1 antag;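 active means calcium fluorescence ratio at least three times the spread of buffer wells, meaning a non-specific response in parental cells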
# * marks the source's active call; other numbers are inactive results; i = inactive; nt = no result given. Compounds with a hit are over-represented: about 3.5% of the library has one in this group of screens.
SMILES,RGS4 pot,MrgX1 allo act,RGS4 block,MrgX1 antag,MrgX1 agonist,MrgX1 ag confirm,HEK293 Ca flux,HEK293 Ca counter,HEK293 Ca cntr2
Cc1ccc(Cl)cc1NC(=O)CC(O)(C(F)(F)F)C(F)(F)F,i,i,i,i,29*,196%*,i,i,47*
CCn1cc(C(=O)NC2CCCCCC2)c(=O)c2ccc(C)nc21,i,i,i,i,i,nt,nt,nt,nt
O=S(=O)(c1ccc(Cl)nc1)N1CCN(c2ncccn2)CC1,i,i,i,i,i,nt,nt,nt,nt
COc1ccc(C(=O)NNC(=O)Cc2ccc(Cl)cc2)cc1,i,i,i,i,i,nt,nt,nt,nt
O=S(=O)(c1ccccc1)c1nnn2c1nc(NC1CCN(Cc3ccccc3)CC1)c1ccccc12,i,i,i,i,60*,274%*,i,i,i
N=C(N)SCCc1cccc(CCSC(=N)N)c1,i,i,i,i,40*,181%*,i,i,i
Cc1nn(CC(=O)NCc2ccccc2Cl)c(C)c1[N+](=O)[O-],i,i,i,i,i,nt,nt,nt,nt
COc1cccc(Nc2nc3ccccc3n3nnnc23)c1,i,i,i,i,31*,125%*,i,i,i
Cc1nn(C)c(C)c1CN(Cc1nc(-c2ccc(F)cc2F)oc1C)C1CC1,i,i,i,i,56*,254%*,i,i,49*
Cc1[nH]nc2c1C(c1ccc(-c3ccc(Cl)cc3)o1)C(C#N)=C(N)O2 (configuration not stated),i,i,i,i,34*,i,i,i,i
CCOc1ccccc1N=Nc1c(C)[nH]n(C(N)=S)c1=O,i,i,i,i,i,nt,nt,nt,nt
Cc1cc(=O)[nH]c(SCc2ccc(Cl)cc2Cl)n1,i,i,i,i,i,nt,nt,nt,nt
O=C(O)CCCCCN1C(=O)C2CCCCC2C1=O (configuration not stated),i,i,i,i,i,nt,nt,nt,nt
CN1c2ccccc2C(O)=C(C(=O)Nc2ccccc2)S1(=O)=O,i,i,i,i,41*,i,i,i,i
O=C(Nc1nnc(-c2ccccn2)o1)c1cccc(Br)c1,i,i,i,i,29*,111%*,i,i,i
CSc1nc(SCCO)c2sc3nc(-c4ccco4)c4c(c3c2n1)CC(C)(C)OC4,i,nt,i,nt,nt,nt,nt,nt,nt
Cc1ccc(S(=O)(=O)Nc2ccc3c(c2)nc2n3CCN(Cc3ccccc3)C2)cc1,i,i,i,i,34*,i,i,i,i
O=C1NCCCc2c1oc1ccc(O)cc21,i,i,i,i,i,nt,nt,nt,nt
CN(C)CCOc1ccc2c(c1)Sc1ccccc1CC2=O,i,i,i,i,55*,i,i,i,i
O=C(Cn1nc(Cl)nc1Cl)c1ccc2c(c1)OCCO2,i,i,i,i,53*,194%*,i,i,i
COc1ccc(C(=O)NC(=S)NNC(=O)c2ccc(C)cc2)cc1,-7.3*,i,i,i,149*,659%*,i,i,133*
Cn1c2ccccc2c(=O)c2c(=O)n(C3CCCCC3)c(-c3cccs3)nc21,i,i,i,i,110*,596%*,i,i,98*
NS(=O)(=O)c1ccc(NC(=S)NCCc2ccccc2)cc1,i,i,i,i,i,nt,nt,nt,nt
